High-throughput results as filed in PubChem.
HCV NS3 hel inh = HCV NS3 helicase inhibition. NS3 helicase DNA unwinding, Cy5 molecular beacon fluorescence. inhibition, % at 10.9 µM. 290,000 tested, 0.56% active;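 active = inhibition above the mean of all tested compounds plus 3 SD, set per campaign, cut at about 35% in these data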
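Assay system – hepatitis C virus NS3 helicase domain fragment enzyme · Buffer or medium – MOPS pH 6.5, MgCl2, DTT, Tween20, BSA · Reagent – Cy5/quencher beacon DNA duplex and ATP to start · Compound – single 10.9 µM dose · Timing – 1 h at 25 °C · Technique – Cy5 beacon fluorescence read at start and 1 h · Measure – % inhibition of unwinding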
eIF4H inh = inhibitors of RNA binding by human eIF4H | Q15056 | eIF4H fluorescence polarization binding assay | inhibition, % at 35 µM | 290,000 tested, 0.94% active;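 also: calls also rest on retests at 20 µM and on dose response follow-up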
PABP FP inh = blocks human PABP binding to poly(A) RNA; P11940; fluorescence polarization; inhibition, % at 35 µM; 290,000 tested, 1% active; AID 2014;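 also: calls also rest on retests at 20 µM and on dose response follow-up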
DNA FID counter-1 = counter-screen for HCV NS3 helicase inhibitors: DNA intercalator displacement; 290,000 tested, 0.17% active; AID 1845; inhibition, % at 7.9 µM; DNA fluorescent intercalator displacement, fluorescence; in the data active = inhibition above about 37%;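 also: higher means more ethidium bromide displaced from hairpin DNA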
PABP1 MLLE inh = inhibitors of microRNA-mediated deadenylation, human PABP1 MLLE binding; GST-MLLE / FITC-PAM2 fluorescence polarization; inhibition, % at 20 µM; 360,000 tested, 0.36% active; in the data active = inhibition above about 35%, passing the limit was not always enough
core dimer inh = blocks dimerization of HCV core protein | TR-FRET GST/Flag-core106 dimerization, 1536-well | 300,000 tested, 0.33% active | AID 1899 | inhibition, % at 5 µM;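 active = inhibition above the mean of all tested compounds plus 3 SD, set per screening campaign, cut at about 45% in these data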
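System – GST-tagged and Flag-tagged HCV core protein residues 1-106 · Repeats – one well for each compound · Technique – TR-FRET 671 and 617 nm emission · Doses – one concentration, 5 µM, in 0.5% DMSO · Times – 4 h, 22.5 °C incubation · Also added – Eu donor and XL665 acceptor anti-tag antibodies · Measure – percent inhibition of core106 dimerization signal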
NS3 hel confirm = HCV NS3 helicase inhibition, confirmation assay; 1,600 tested, 31% active; NS3 helicase DNA unwinding, Cy5 molecular beacon fluorescence; shares compounds with HCV NS3 hel inh; inhibition, % at 10.9 µM;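 active = inhibition above the mean of all tested compounds plus 3 SD, cutoff set per campaign, cut at about 36% in these data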
DNA FID counter-2 = counter-screen for HCV NS3 helicase inhibitors: DNA intercalator displacement | DNA fluorescent intercalator displacement, fluorescence | inhibition, % at 7.9 µM | AID 1945 | 1,600 tested, 4% active | shares compounds with HCV NS3 hel inh; in the data active = inhibition above about 37%;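 also: higher means more displacement of ethidium bromide from the DNA hairpin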
DNA FID DR = counter-screen for HCV NS3 helicase inhibitors: DNA intercalator displacement dose response | shares compounds with HCV NS3 hel inh | fluorescent intercalator displacement from DNA, fluorescence | IC50, µM | 120 tested, under 10 active | AID 2172
Numbers stand for hits; 0 = inactive; ? = inconclusive; - = no result given. Rows were chosen to be rich in hits. Some 2% of all compounds tested hit in one or more screens of this group. Unless noted, no rule for the calls is given here.

SMILES	HCV NS3 hel inh	eIF4H inh	PABP FP inh	DNA FID counter-1	PABP1 MLLE inh	core dimer inh	NS3 hel confirm	DNA FID counter-2	others
COc1cc(/C=C2\SC(=S)N(NC(=O)c3cccnc3)C2=O)ccc1O	0	0	0	0	0	0	-	-
Cc1ccc(S(=O)(=O)Nc2nc3ccccc3nc2NCc2ccco2)cc1	36	0	0	0	0	0	40	0
C[C@@H]1CN([C@H](C)CO)C(=O)CCCn2cc(nn2)CO[C@H]1CN(C)S(=O)(=O)c1ccc2ccccc2c1	-	-	-	-	0	-	-	-
CC[C@@H](C)[C@H](NC(=O)Cc1c(C)c2cc3c(C)c(C)oc3c(C)c2oc1=O)C(=O)O	49.3	0	0	0	0	0	74.7	0
O=C(Nc1ccc(F)cc1)c1nc[nH]c1C(=O)Nc1ccccc1[N+](=O)[O-]	0	0	0	0	0	0	-	-
Fc1ccc(NC(=S)N2CCCC2)cc1	0	-	-	0	0	0	-	-
O=C(CCl)Nc1cn(-c2ccccc2)nc1-c1ccc(F)cc1	0	0	0	0	0	0	-	-
OCCOCCN1CCN(C2=Nc3ccccc3Sc3ccccc32)CC1	0	0	0	0	0	0	-	-
Cn1cnc(S(=O)(=O)N2CCCCC2c2cc(C(=O)Nc3cccc4c3CCCC4)no2)c1 (stereo unspecified)	-	-	-	-	0	-	-	-
O=C1CC(c2ccccc2)Sc2nc3ccccc3n21 (stereo unspecified)	0	0	0	0	0	0	-	-
O=C(NP(=O)(N1CCCC1)N1CCCC1)C1=C(N2CCOCC2)/C(=C/c2cccc([N+](=O)[O-])c2)CC1	0	0	0	0	0	0	-	-
CCOC(=O)c1ccc(N2CSC3=C(C#N)C(c4cccs4)CC(=O)N3C2)cc1 (stereo unspecified)	0	0	0	0	0	0	-	-
CC(C)C1C(=O)N(Cc2cn(CCC3OCCO3)nn2)CCS(=O)(=O)N1Cc1ccc(-c2ccc(F)cc2)cc1 (stereo unspecified)	-	-	-	-	0	-	-	-
COc1ccccc1-n1c(SCC(=O)NC(C)(C)C)nc(O)cc1=O	36.3	0	0	0	0	0	0	0
Oc1c(Cl)cc(Cl)cc1/C=N/NC(=S)NC1CC2C=CC1C2 (stereo unspecified)	47.9	0	0	0	0	0	52.1	0	DNA FID DR=0
C[C@H]1Cn2cnc(C(=O)NCc3ccc(CNC(=O)OC(C)(C)C)cc3)c2C(=O)N1	-	-	-	-	0	-	-	-
COc1ccccc1C(=O)Nc1ccc(S(=O)(=O)Nc2cnc3ccccc3n2)cc1	0	0	0	0	0	0	-	-
CCOc1ccccc1NC(=O)Nc1cccc(NC(C)=O)c1	0	0	0	0	0	0	-	-
CCOC(=O)Cc1csc(NC(=O)c2sc3nc4c(C)cc(C)cc4cc3c2N)n1	38	0	0	0	0	0	0	0
O=C(NCc1cc([N+](=O)[O-])ccc1O)c1cccnc1Sc1ccccc1Cl	0	0	0	0	0	0	-	-
Cc1c(NC(=O)c2nn3c(C(F)(F)F)cc(-c4ccccc4)nc3c2Cl)c(=O)n(-c2ccccc2)n1C	37	0	0	0	0	0	0	0
CN1C(=O)C(Cl)(Cl)C(=O)c2ccccc21	53	0	0	0	0	-	0	0
Cc1ccc(S(=O)(=O)N2CCN(c3ccccc3)CC2)c(C)c1	0	0	0	0	0	0	-	-
Cc1ccc(N2C(=O)C3CC(c4ccccc4)=C4C5C=CC(C6C(=O)N(c7ccc(C)cc7)C(=O)C56)C4C3C2=O)cc1 (stereo unspecified)	0	0	0	0	0	0	-	-
S=c1[nH]nc(COc2ccc(Cl)cc2)n1Cc1ccco1	36	0	0	0	0	0	0	0
SMILES	HCV NS3 hel inh	eIF4H inh	PABP FP inh	DNA FID counter-1	PABP1 MLLE inh	core dimer inh	NS3 hel confirm	DNA FID counter-2	others
CC1(C(=O)NS(=O)(=O)C2CC2)CCCN(C(=O)Cc2ccc(F)cc2)C1 (stereo unspecified)	-	-	-	-	0	-	-	-
Cc1cccc(NC(=O)c2ccccc2OCC(=O)N2CCCC2)c1C	40.2	0	0	0	-	0	0	0
Cc1ccc(N2C(=O)CC(Sc3ccccc3C(=O)O)C2=O)cc1C (stereo unspecified)	0	0	0	0	0	0	-	-
CCc1ccc(-n2c(SCC(=O)N3Cc4ccccc4CC3C(=O)O)nnc2-c2ccncc2)cc1 (stereo unspecified)	42	0	0	0	0	0	0	0
O=C(OCc1cc(=O)n2c(n1)sc1ccccc12)c1ccc(O)cc1O	36	0	0	0	0	0	0	0
CC(=O)N(C(C)=O)c1ccc(Oc2ccc(Oc3ccc(N(C(C)=O)C(C)=O)cc3)cc2)cc1	-	-	-	-	0	-	-	-
Cc1ccc(-c2csc(NC(=O)c3ccc(Br)cc3)c2C(=O)O)cc1	41.6	0	0	0	0	0	68.7	0
COC(c1ccc(Cl)cc1)(c1ccc(Cl)cc1)C(Oc1nc(C)cc(C)n1)C(=O)O (stereo unspecified)	37	0	0	0	0	0	36	0
CCCCCOC(=O)c1[nH]c2c(c1C)C(=O)CC(c1ccco1)C2 (stereo unspecified)	41	0	0	0	0	0	0	0
Cn1ccnc1Sc1ccc(/C=N/NC(=O)c2ccccc2O)cc1[N+](=O)[O-]	47.0	0	0	0	0	0	0	0
CCC(=Nc1ccc(N)cc1)C1=C(O)C(C(=O)OC)C(C)(C)CC1=O (stereo unspecified)	47	103	115	0	0	0	0	0
O=C(Nc1cccc(S(=O)(=O)N2CCOCC2)c1)C1COc2ccccc2O1 (stereo unspecified)	-	-	-	-	0	-	-	-
O=C(CNS(=O)(=O)c1ccc(Br)cc1)OCc1cc(=O)n2cc(Br)ccc2n1	0	0	0	0	-	0	-	-
CCOC(=O)c1sc(N2C(=O)C(O)=C(C(=O)c3ccco3)C2c2ccc([N+](=O)[O-])cc2)nc1C (stereo unspecified)	36.9	0	0	0	0	0	105.6	0
CSc1sccc1/C=N/O	0	0	0	0	0	0	-	-
COc1cccc(C(C)(O)c2nc(-c3cccc4cccnc34)cs2)c1 (stereo unspecified)	-	-	-	-	0	-	-	-
C=C1c2cccc(O)c2C(O)=C2C(=O)[C@]3(O)C(O)=C(C(N)=O)C(=O)[C@@H](N(C)C)[C@@H]3[C@@H](O)[C@H]12	84.7	107.0	109.7	0	0	0	55.5	0	DNA FID DR=0
Cc1cc(N2C(=O)C(O)=C(C(=O)c3ccc(C)o3)C2c2cccc(Oc3ccccc3)c2)no1 (stereo unspecified)	62.7	0	0	0	0	0	172.8	0	DNA FID DR=0
O=C(NCc1cccc(Cl)c1)c1ccc(S(=O)(=O)N2CCCCC2)cc1	-	-	-	-	0	-	-	-
Cc1cc(-c2ccc(C)c(S(=O)(=O)NCC3CCN(Cc4ccccc4F)CC3)c2)on1	0	0	0	0	0	0	-	-
COC(=O)CCCC1=CC2=CC(=O)C(C)(OC(=O)c3cccs3)C(=O)C2=CN1C1CC1 (stereo unspecified)	-	87.4	55.1	-	0	0	-	-
O=C(CC1Nc2cccc3cccc(c23)NC1=O)Nc1ccccc1 (stereo unspecified)	67	?	0	0	0	0	0	0
CCN(CC)S(=O)(=O)c1ccc(NC(=O)COC(=O)c2ccc(NC(=O)CC#N)cc2)cc1	41.5	0	0	0	0	0	0	0
